From PubChem BioAssay
Sampled rows, rich in hits. Any-hit rate of the full collection: about 2%.
XiGFP reactiv = activators of X-chromosome reactivation in mouse fibroblasts; XiGFP mouse fibroblasts, % GFP-positive cells imaging, 3 d; cells co-treated with 5-aza-dC sensitizer; scaled so ellipticine positive control = 100%; activation, % at 7.58 µM; 360,000 compounds, 0.055% hits;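 active means mean normalized replicate activation at least 10% and every replicate at or above 10%; inconclusive means only one of the two criteria met; inactive means mean below 10% and not all replicates reach 10%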
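System: XiGFP fibroblasts, SV40-immortalized. Medium: DMEM plus 5-aza-dC sensitizer. Doses: single point. Timing: 3 d treatment, 15 min room-temperature fixation. Control set: ellipticine 6 µM.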
CaV13 ICDI inh = Disruptors of the CACNA1D IQ motif to Ca2+-dependent inactivation inhibitor domain association, primary screening, Förster resonance energy transfer in intact living …; inhibition, % at 12.3 µM; 340,000 compounds, 0.098% hits; HEK cells, CFP/YFP FRET ICDI-IQ, plate reader, 10 min; percent FRET-ratio fall versus neutral wells;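 active means mean replicate inhibition of at least 30% and at least 1% of replicates passing that level; inconclusive means only one of the two criteria is met; inactive means neither criterion is met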
FN deposit inh = fibronectin deposition inhibition; AH1F fibroblasts, Alexa488-fibronectin deposition fluorescence, overnight; 350,000 compounds, 0.086% hits; inhibition, % at 12.6 µM; AID 743247;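 active means mean inhibition across replicates of 30% or more, regardless of how many single replicates reach that level; inconclusive means mean under 30% yet at least half of replicates reach 30%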
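Material – AH1F fibroblast monolayer, labelled fibronectin deposition · Reagent – labelled fibronectin 24 nM · Timing – 1 h adhesion, overnight exposure · Measured by – fluorescence at 485 nm excitation, 525 nm emission · Read-out – inhibition of fibronectin deposition signal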
Casp6 inh = inhibitors of human caspase-6 | AID 686996 | purified caspase-6, Z-VEID-R110 cleavage fluorescence | inhibition, % at 12.5 µM | 350,000 compounds, 0.53% hits;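 active means mean inhibition across replicates at least about 35%, with every replicate also reaching that limit, limit read from the data; inconclusive means only one of the two criteria met; inactive means neither criterion met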
Target sequence (P55212 24-179 limits assumed): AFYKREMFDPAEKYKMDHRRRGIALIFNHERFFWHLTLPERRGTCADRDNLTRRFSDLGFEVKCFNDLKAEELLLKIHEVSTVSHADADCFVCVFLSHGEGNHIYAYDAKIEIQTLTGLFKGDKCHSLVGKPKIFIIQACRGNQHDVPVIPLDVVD
Target sequence (P55212 194-293 limits assumed): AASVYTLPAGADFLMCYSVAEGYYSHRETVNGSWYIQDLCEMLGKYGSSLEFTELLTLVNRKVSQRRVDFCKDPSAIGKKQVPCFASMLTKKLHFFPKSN
DENV2 CPE rescue = protects cells from dengue virus 2 cytopathic effect; AID 651640; 350,000 compounds, 1.7% hits; CPE inhibition, % at 9.99 µM; DENV2-infected cells, cytopathic effect rescue, plate reader; in the data active means CPE inhibition above about 20%, passing the limit was not always enough; inconclusive means no clear call, values can overlap the other calls; tested in BHK-21 cells
Hits are given with their value; n = inactive; u = inconclusive; x = not tested or not shown; + = active, no number; ! = not active in a repeat.

SMILES	XiGFP reactiv	CaV13 ICDI inh	FN deposit inh	Casp6 inh	DENV2 CPE rescue
C[C@H](CO)N1C[C@H](C)[C@@H](CN(C)C(=O)Nc2ccc(F)cc2)Oc2c(NS(=O)(=O)c3ccc(F)cc3)cccc2C1=O	n	x	x	x	n
COc1ccc(CN(C)C[C@H]2Oc3c(NC(=O)c4nc5ccccc5s4)cccc3C(=O)N([C@H](C)CO)C[C@@H]2C)cc1	n	x	x	n	24.0
NC(=O)c1ccccc1NC(=O)/C=C/c1ccc(Cl)cc1	x	n	n	x	x
CO[C@@H]1CN(C)C(=O)c2cc(NC(=O)Nc3ccc(Cl)c(Cl)c3)ccc2OC[C@H](C)NC[C@@H]1C	n	x	n	x	x
O=C(C[C@@H]1CC[C@H](NC(=O)Nc2ccccc2)[C@@H](CO)O1)NCc1cccc(F)c1	n	x	x	n	n
COc1ccc(-c2ccc3n(c2=O)C[C@H]2[C@H](CO)[C@@H](C(=O)NCCN4CCCC4)N(C)[C@@H]32)cc1	n	x	n	n	n
O=C1CCCC(O)=C1N=Nc1cccc(C(=O)O)c1	n	n	n	37.3	n
O=C(C[C@H]1CC[C@H](NC(=O)Nc2cc(F)ccc2F)[C@@H](CO)O1)NCc1ccccn1	n	x	n	n	n
CNC[C@@H]1OCCCC[C@@H](C)Oc2ccc(NS(=O)(=O)c3c(C)noc3C)cc2C(=O)N([C@@H](C)CO)C[C@H]1C	x	x	x	x	29
CN1C(=O)c2cc(NC(=O)Nc3ccccc3F)ccc2OC[C@@H]2O[C@H](CC(=O)NCc3ccc(-c4ccccc4)cc3)CC[C@H]21	n	x	n	n	u
CC1CCCN(CCCOc2ccc(Br)cc2Cl)C1 (stereo not drawn)	n	n	n	n	34.0
COc1ccc(C(=O)N/N=C(\C)CC(=O)Nc2ccc(N(C)C)cc2)c(OC)c1	n	n	n	n	116
COc1cc(NC(=O)c2cc(S(=O)(=O)N3CCCCC3)ccc2N2CCOCC2)cc(OC)c1OC	n	n	n	n	62.7
O=S1(=O)N[C@@H](Cc2ccccc2)COc2cc(N3CCOCC3)ccc21	n	n	n	n	54
CCOC(=O)c1c2ccc(OCC(=O)NN)cc2n2ccccc12	n	+	n	n	n
CC(C)(C)c1ccc(CC(=O)N2CCC2(C)C(=O)Nc2cccc3cccnc23)cc1 (stereo not drawn)	n	n	n	n	n
CNC[C@@H]1Oc2c(NS(C)(=O)=O)cccc2C(=O)N(C)C[C@H]1C	n	x	n	x	x
Cc1cccc(NC(=O)c2nc[nH]c2C(=O)NCCCNC(=O)c2[nH]cnc2C(=O)Nc2cccc(C)c2)c1	n	n	n	n	45
C[C@H](CO)N1C[C@H](C)[C@@H](CN(C)C(=O)Nc2ccc(C(F)(F)F)cc2)Oc2ncc(/C=C/c3ccccc3)cc2C1=O	n	x	n	47.7	n
COc1ccc(NC(=S)Nc2cccc3cnccc23)cc1	n	n	x	x	x
Cc1noc(C)c1NC(=O)N(C)C[C@H]1Oc2c(NS(=O)(=O)c3ccccc3)cccc2C(=O)N([C@@H](C)CO)C[C@H]1C	n	x	x	n	27.8
Cc1ccc(S(=O)(=O)N(C)C[C@H]2OCCCC[C@H](C)Oc3ccc(NS(=O)(=O)c4ccccc4)cc3C(=O)N([C@@H](C)CO)C[C@@H]2C)cc1	n	x	x	n	n
COc1cccc(CNC(=O)CCn2ccc3cc(S(=O)(=O)N4CCCC4)ccc32)c1	n	n	n	70	n
Cc1ccn2c(NC3CCCCC3)c(-c3ccc(SC4CCCCC4)cc3)nc2c1	n	n	n	n	37
O=C(/C=C/c1ccc(Cl)cc1)NC(=S)Nc1ccccc1C(=O)O	n	n	n	n	23.4
SMILES	XiGFP reactiv	CaV13 ICDI inh	FN deposit inh	Casp6 inh	DENV2 CPE rescue
Cc1ccc2nc(SCC(=O)Nc3ccc(F)cc3F)[nH]c2c1	n	n	n	x	x
CNC[C@H]1Oc2ccc(NC(=O)C3CCCCC3)cc2CC(=O)N([C@H](C)CO)C[C@@H]1C	n	n	n	n	90.2!
Cc1ccc(/C=C2/NC(=O)N(Cc3ccc(Br)cc3)C2=O)o1	n	n	n	x	x
Cn1cccc1/C=N/NC(=O)c1sc2cc(Cl)ccc2c1Cl	n	42.1	n	n	n
COc1ccc(C(C(=O)NCc2ccccc2)n2c(-c3ccccn3)nc3ccccc32)cc1 (stereo not drawn)	n	n	n	n	n
O=C(C1CCCC1)N1C[C@@H]2[C@H](c3ccccc31)[C@H](CO)N2C(=O)Cc1ccccn1	n	x	n	n	n
